The text below walks through data of PubChem BioAssay.

Assay [1] can be described thus: inhibitors of TNFa-induced NFkB p65 translocation, primary screen, imaging, HUVEC, MLSMR starter and 10KST1 sets (AID 438;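 active = inhibition above 20% together with a positive visual image hit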;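 also: compound added about 3h40 before a 20 min TNFalpha stimulation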;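 as to inhibition: signal is the nuclear over cytoplasmic p65 intensity ratio per well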). The settings on record: HUVEC TNFa-induced p65 nuclear translocation; cell count: measured here: nuclei count (cytotoxicity indicator), at 2.08 µM; inhibition: at 2 µM, stronger effect = higher value, 0% TNFa-plus-vehicle, 100% no-TNFa wells.
Assay [2] in a line: endothelial E-selectin expression blockers – imaging, HUVEC, immunofluorescence, MLSMR starter and 10KST1 sets, primary screen (AID 487;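 active = visually confirmed hit in the image check and inhibition above 20%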;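 as to inhibition: signal is fraction of cell area covered by stained E-selectin grains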;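 as to nuclei count: 100% = median nuclei count of all wells on the same plate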). The settings on record: HUVEC TNFalpha-induced E-selectin immunofluorescence imaging, at 2 µM; inhibition: stronger effect = higher value; nuclei count: measured here: cell number, toxicity.
Assay [3] in a line: Primary imaging screen for DUSP6 inhibitors that restore phospho-Erk in transfected HeLa cells, chemical complementation (AID 609;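 active = compounds giving at least 50% inhibition in the cell-based MKP-3 phosphatase rescue imaging test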;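 as to inhibition: phospho-Erk level distribution per well compared with pooled transfected vehicle control wells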). As to conditions: HeLa MKP-3 transfected, phospho-Erk imaging KS statistic, at 10 µM, cells stimulated with TPA for 15 min.
The target in assay [4] is Dual specificity protein phosphatase 6 (Homo sapiens) (UniProt Q16828). Described as above. As to conditions: HeLa MKP-3 transfected, phospho-Erk imaging KS statistic; at 10 µM; stronger effect = higher value; cells stimulated with TPA for 15 min.
Chain of Dual specificity protein phosphatase 6 (Homo sapiens) (Q16828 whole entry, looked up): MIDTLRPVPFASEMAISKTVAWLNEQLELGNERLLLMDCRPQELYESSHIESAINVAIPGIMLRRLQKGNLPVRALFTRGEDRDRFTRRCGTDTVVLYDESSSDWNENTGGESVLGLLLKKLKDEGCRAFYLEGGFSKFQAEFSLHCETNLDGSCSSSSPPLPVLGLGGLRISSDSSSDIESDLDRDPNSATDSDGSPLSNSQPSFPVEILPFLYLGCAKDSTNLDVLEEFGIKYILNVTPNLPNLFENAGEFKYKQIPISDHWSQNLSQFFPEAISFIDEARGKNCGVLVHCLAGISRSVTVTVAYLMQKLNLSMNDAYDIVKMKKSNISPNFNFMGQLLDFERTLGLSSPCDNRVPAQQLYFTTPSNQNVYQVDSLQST
The target in assay [5] is Voltage-gated potassium channel subunit beta-2 (Rattus norvegicus) (UniProt P62483). Description: inhibitors of rat Kvbeta2 reductase activity – biochemical, NADPH fluorescence, primary screen (AID 622;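 active = fluorescence slope higher than the sample average by over 3 SD, cut at about -0.22 in these data, passing the limit was not always enough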;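 also: slope of raw intensity against log time taken from 70 to 1610 s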). As to conditions: recombinant KvBeta, 4-cyanobenzaldehyde reduction, at 10 µM, stronger effect = higher value.
Chain of Voltage-gated potassium channel subunit beta-2 (Rattus norvegicus) (P62483 whole entry, looked up): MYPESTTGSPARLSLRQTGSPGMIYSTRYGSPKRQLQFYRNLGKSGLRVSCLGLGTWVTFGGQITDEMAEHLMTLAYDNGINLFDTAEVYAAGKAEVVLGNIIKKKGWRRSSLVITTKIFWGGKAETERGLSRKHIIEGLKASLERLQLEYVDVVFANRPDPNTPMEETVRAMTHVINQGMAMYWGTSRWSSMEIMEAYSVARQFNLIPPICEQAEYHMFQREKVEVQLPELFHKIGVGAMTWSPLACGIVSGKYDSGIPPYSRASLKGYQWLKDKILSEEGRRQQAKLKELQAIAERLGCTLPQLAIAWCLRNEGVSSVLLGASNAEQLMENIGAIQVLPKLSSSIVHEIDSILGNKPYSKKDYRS
For assay [6] the target is unchanged. Put plainly: enhancers of rat Kvbeta2 NADPH turnover – biochemical, NADPH fluorescence, primary screen (AID 623).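 Also: fluorescence intensity change per second fitted from 20 to 320 s.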 The settings on record: Recombinant KvBeta, NADPH fluorescence decrease slope, 10 min; at 10 µM; stronger effect = lower value.
Assay [7] concerns the target Muscarinic acetylcholine receptor M4 (Homo sapiens) (UniProt P08173). Description: M4-linked GIRK flux change, two-sided – cell-based, HEK293 M4/GIRK, thallium flux, BTC-AM, M4 allosteric agonist project, primary screen (AID 625;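 active = fluorescence slope after compound addition differing from the mean of all tested samples at 99.7% confidence, mostly higher but some lower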;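 also: thallium influx through GIRK channels coupled to M4 in HEK293 cells with BTC-AM dye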). The settings on record: at 10 µM, actives lie on both sides. In a few lines: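 Material: M4/GIRK1/GIRK2 stable HEK293 cell line. Medium: pH 7.3 thallium assay buffer. Dosing: single compound concentration, 10 µM final. Schedule: 1 h dye loading, 2 min kinetic read. Measured by: kinetic fluorescence with BTC-AM dye. Read-out: post-addition slope, 15–24 s, of baseline-normalized fluorescence. Benchmarks: carbachol and DMSO controls.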

The nature of assay [8]: inhibitors of larval lipid processing in zebrafish, primary screen, whole organism, PED6 fluorescence, gall bladder and intestine (AID 686;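 active = a full or partial loss of lipid-probe fluorescence in the fish gall bladder, intestine or both, judged by eye; inactive = no fluorescence loss, or compound toxic to the fish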;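 also: larvae 5 to 7 days old with five fish per well; signal comes from phospholipase A2 cleavage of quenched PED6 carried via bile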). As to conditions: Zebrafish larvae PED6 lipid processing, fluorescence scoring; screened at 20 µM (by protocol). In a few lines: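 System: live zebrafish larvae aged 5-7 days, whole organism; measure: graded gall bladder and intestinal fluorescence inhibition per well; incubation: overnight exposure; reagent: ingested quenched lipid PED6 at 100 nM; signal: By-eye fluorescence microscopy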

Assay [9] in a line: loss of swimming-algae plug formation – whole organism, Chlamydomonas reinhardtii, WT vs cilia-less mutant, absorbance, 96-well, primary screen (AID 463189;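 active = inhibition at or above 50% relative to wild type and mutant plate controls; inactive = inhibition below 50%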;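 also: 0% = wild type cc124 cells in DMSO and 100% = ciliumless bld1 mutant cells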). The settings on record: Chlamydomonas reinhardtii gravitaxis, OD600 absorbance, 2 days; at 10 µM; stronger effect = higher value.
Where [10] appears, read: measured here: cell density z-score.
Setting [11] is: measured here: nuclear c-Myc green intensity z-score.
Where [12] appears, read: measured here: nuclear pErk red intensity z-score, stronger effect = higher value.

As usually defined, the inhibition is the change of the read-out against control, counted positive when it falls.

Structures are written as SMILES. Calls of active or inactive are those of the source.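 The calls were made as follows, unless noted: active = NADPH fluorescence slope more negative than the mean of all samples by about 3 SD, 99.7% confidence; inactive = the rest.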

Chain of Muscarinic acetylcholine receptor M4 (Homo sapiens) (P08173 whole entry, looked up): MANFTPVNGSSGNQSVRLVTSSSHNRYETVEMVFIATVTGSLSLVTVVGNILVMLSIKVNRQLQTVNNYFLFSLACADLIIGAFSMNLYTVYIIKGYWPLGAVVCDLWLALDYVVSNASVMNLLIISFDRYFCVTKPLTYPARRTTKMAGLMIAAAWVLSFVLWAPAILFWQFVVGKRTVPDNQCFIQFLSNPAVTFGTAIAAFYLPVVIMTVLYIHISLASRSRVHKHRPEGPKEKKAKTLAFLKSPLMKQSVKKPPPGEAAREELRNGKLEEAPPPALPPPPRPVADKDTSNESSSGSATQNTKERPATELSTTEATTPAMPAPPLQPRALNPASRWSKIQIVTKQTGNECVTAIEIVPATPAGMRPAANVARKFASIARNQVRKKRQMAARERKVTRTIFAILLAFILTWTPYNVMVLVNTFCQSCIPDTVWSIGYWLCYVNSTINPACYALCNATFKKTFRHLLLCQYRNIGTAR

Regarding `CCCC1C(c2ccc(OC)cc2)C(C#N)(C#N)C2(C#N)CC1(N)NC2=O` (centres undefined), in assay [1], the cell count was found to be 369. Besides, the inhibition in [1] is -0.7% (inactive); in assay [2], -28.9% (inactive); in [4], -2.69% (inactive); in assay [9], -15.7% (inactive). In [2], the nuclei count turned out to be 84.9%. Also, the z-score in [3] (setting [10]) was -2.59; in [3] (setting [11]), 2.42; in assay [3] (setting [12]), -0.136. Also, the fluorescence slope in assay [5] was -0.495 (inactive); in assay [7], 0.00515 (inactive). The NADPH fluorescence slope in [6] is 3.3e-05 (inactive). Moreover, the result in assay [8] was inactive.

For `CN1Cc2c(N3CCOCC3)nc(SCc3ccccc3)c(C#N)c2CC1(C)C`, in [1], the cell count was 524. Also, the inhibition was -3.1% (inactive) in assay [1], -101% (inactive) in assay [2], -0.584% (inactive) in assay [4] and 17.9% (inactive) in assay [9]. This compound displayed a nuclei count in assay [2] of 134%. The results for the z-score in assay [3] (setting [10]), in [3] (setting [11]) and in [3] (setting [12]) were -1.78, -0.223 and -1.03, respectively. Also, the fluorescence slope is -0.496 (inactive) in assay [5] and 0.00495 (inactive) in [7]. In addition, the NADPH fluorescence slope in assay [6] was -7.5e-06 (inactive). For the same compound, the result in assay [8] was inactive.

With `Cn1cccc1/C=N/n1cnnc1`, the cell count in assay [1] was 561. Further, the inhibition was 0.9% (inactive) in assay [1], -164% (inactive) in assay [2], -4.59% (inactive) in assay [4] and -1.85% (inactive) in assay [9]. This compound also returned a nuclei count in assay [2] of 130%. Moreover, the z-score in [3] (setting [10]) was 0.378; in assay [3] (setting [11]), -0.4; in assay [3] (setting [12]) it was -0.934. For the same compound, the fluorescence slope is -0.452 (inactive) in assay [5] and 0.0051 (inactive) in assay [7]. Besides, the NADPH fluorescence slope in [6] was -0.000125 (inactive). Further, the compound was called inactive in [8].

Take `COc1cc2c(cc1OC)C1(CCCC1)C(N)=C2C#N`: the cell count in assay [1] came to 374. The inhibition was 2.5% (inactive) in assay [1], 36.9% (inactive) in assay [2], 17.4% (inactive) in assay [4] and 2.1% (inactive) in assay [9]. Also, the nuclei count in assay [2] was found to be 104%. The z-score in assay [3] (setting [10]) is -0.0432; in [3] (setting [11]) it was -0.638; in [3] (setting [12]), 1.42. The results for the fluorescence slope in assay [5] and in assay [7] were -0.437 (inactive) and 0.00412 (inactive), respectively. Also, the NADPH fluorescence slope in [6] was -0.000121 (inactive). Besides, the outcome in assay [8] was inactive.

For the compound `CC(C)OCCCn1c(=N)c(C(N)=S)cc2c(=O)n3ccccc3nc21`, in assay [1], the cell count was 619. For the same compound, the inhibition in [1] was -7.9% (inactive); in [2], -3% (inactive); in [4] it was 17.7% (inactive); in assay [9], 22.8% (inactive). In addition, the nuclei count in assay [2] was 149%. Moreover, the values for the z-score in assay [3] (setting [10]), in assay [3] (setting [11]) and in assay [3] (setting [12]) were 1.16, -1.47 and -1.15, respectively. Also, the fluorescence slope was -0.454 (inactive) in [5] and 0.00453 (inactive) in assay [7]. Besides, in assay [6], the NADPH fluorescence slope was -4.1e-05 (inactive). The call in assay [8] was inactive.

`CCOC(=O)c1c(C)n(C)c2ccc(OC)c(NC(=O)CN3CCC4(CC3)OCCO4)c12`: the cell count in assay [1] amounted to 690. Moreover, the inhibition is -4.9% (inactive) in assay [1], -157% (inactive) in assay [2], -10.1% (inactive) in assay [4] and -0.554% (inactive) in assay [9]. The nuclei count in assay [2] is 178%. Also, the z-score in assay [3] (setting [10]) amounted to 0.288; in [3] (setting [11]) it was 0.471; in assay [3] (setting [12]), 0.00411. Besides, the fluorescence slope was -0.44 (inactive) in assay [5] and 0.00438 (inactive) in assay [7]. In addition, in assay [6], the NADPH fluorescence slope was -4.5e-05 (inactive). In [8], the compound was called inactive.

On to `Cc1cc(=O)oc2c(CN3CCC(C)CC3)c(O)c(Cl)cc12`, for which, in assay [1], the cell count amounted to 654. Also, the inhibition was -6.9% (inactive) in assay [1], -12% (inactive) in [2], 1.12% (inactive) in [4] and -2.21% (inactive) in [9]. The nuclei count in assay [2] was 171%. Besides, the z-score was 0.311 in [3] (setting [10]), 0.013 in assay [3] (setting [11]) and 0.217 in assay [3] (setting [12]). Besides, the figures for the fluorescence slope in assay [5] and in assay [7] were -0.0249 (inactive) and 0.00736 (inactive), respectively. The NADPH fluorescence slope in assay [6] was 4.3e-06 (inactive). Also, the compound was classed as inactive in assay [8].

For the compound `O=C(NCc1ccccc1)/C(=N\O)c1ccccc1`, the cell count in assay [1] worked out at 517. Also, the inhibition is -5.4% (inactive) in assay [1], 3.5% (inactive) in [2], -1.98% (inactive) in assay [4] and -1.95% (inactive) in [9]. Moreover, the nuclei count in assay [2] is 157%. Moreover, the z-score in assay [3] (setting [10]) is 0.588; in assay [3] (setting [11]), 0.215; in assay [3] (setting [12]), 0.627. The fluorescence slope was -0.382 (inactive) in assay [5] and 0.00503 (inactive) in assay [7]. Also, the NADPH fluorescence slope in assay [6] was -1.6e-05 (inactive). For the same compound, the outcome in assay [8] was inactive.

Consider `COC(=O)CSc1nc(C)c(Oc2ccccc2)c(=O)[nH]1`, for which the cell count in [1] turned out to be 726. Besides, the inhibition is 7.2% (inactive) in assay [1], -102% (inactive) in assay [2], -2.09% (inactive) in [4] and -8.15% (inactive) in [9]. Besides, the nuclei count in assay [2] came out at 162%. The z-score in [3] (setting [10]) is -1.93; in assay [3] (setting [11]), 2.21; in [3] (setting [12]) it was -0.257. Also, the fluorescence slope in [5] was -0.424 (inactive); in assay [7], 0.00506 (inactive). Also, the NADPH fluorescence slope in assay [6] is -5.8e-05 (inactive). For the same compound, the result in assay [8] was inactive.

`CCOC(=O)NC(Nc1cc(C)on1)(C(F)(F)F)C(F)(F)F`: in assay [1], the cell count is 705. In addition, the inhibition in [1] is -7.9% (inactive); in assay [2], -70% (inactive); in assay [4], -11.4% (inactive); in [9], -3.89% (inactive). In assay [2], the nuclei count came out at 169%. Besides, the z-score in assay [3] (setting [10]) is -0.319; in assay [3] (setting [11]), 1.98; in [3] (setting [12]) it was 0.812. The fluorescence slope in assay [5] is -0.465 (inactive); in assay [7], 0.00511 (inactive). In addition, the NADPH fluorescence slope in assay [6] was -3.9e-05 (inactive). Further, the result in assay [8] was inactive.

`Cc1c(C2CC(=O)N(c3ccccc3)C2=O)[nH]n(-c2ccccc2)c1=O` (centres undefined): in assay [1], the cell count was 618. In addition, the inhibition is 4.4% (inactive) in [1], -97.6% (inactive) in [2], -7.86% (inactive) in assay [4] and 6.43% (inactive) in assay [9]. Further, the nuclei count in assay [2] was found to be 143%. The z-score is -1.05 in assay [3] (setting [10]), 0.971 in assay [3] (setting [11]) and 0.084 in [3] (setting [12]). The fluorescence slope is -0.488 (inactive) in assay [5] and 0.00493 (inactive) in assay [7]. Further, the NADPH fluorescence slope in [6] was -5.3e-05 (inactive). In assay [8], the compound was classed as inactive.

For `Cn1c(N2CCN(c3ccccn3)CC2)nc2c1c(=O)n(Cc1ccccc1Cl)c(=O)n2C`, the cell count in assay [1] worked out at 738. Further, the inhibition in assay [1] is 4.2% (inactive); in [2], -56.1% (inactive); in assay [4], 13.9% (inactive); in assay [9], 5.36% (inactive). In assay [2], this compound returned a nuclei count of 177%. The z-score in assay [3] (setting [10]) was -0.827; in assay [3] (setting [11]) it was -0.0696; in assay [3] (setting [12]) it was 1.36. Further, the fluorescence slope was -0.465 (inactive) in assay [5] and 0.00667 (inactive) in [7]. Further, the NADPH fluorescence slope in [6] is -0.000144 (inactive). The compound was classed as inactive in assay [8].

As to `Cc1cc2c(c(=O)o1)C(CC(C)C)C(C#N)=C(N)O2` (centres undefined), the cell count in [1] worked out at 703. Also, the inhibition in assay [1] is 2% (inactive); in [2] it was -144% (inactive); in [4], -1.12% (inactive); in assay [9] it was 3.4% (inactive). The compound also returned a nuclei count in assay [2] of 167%. The results for the z-score in assay [3] (setting [10]), in assay [3] (setting [11]) and in assay [3] (setting [12]) were -0.228, -0.296 and -0.119, respectively. Also, the fluorescence slope in [5] is -0.436 (inactive); in [7] it was 0.00457 (inactive). The NADPH fluorescence slope in [6] is -5.8e-05 (inactive). The compound was called inactive in assay [8].
